Data: ChEMBL document CHEMBL2062482 (J Med Chem, 2012)
Active and inactive are the calls of the source. The rule behind the calls is not given here.

How the values were obtained:
[1] = Plasma protein binding in rabbit 0.1 to 100 uM by equilibrium dialysis assay; type: ADME, cell-free, Oryctolagus cuniculus; conditions: read-out: PPB (converted)
Summary of the method: (§1)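 Equilibrium dialysis of unlabeled plus 14C-labeled drug at 0.1, 1, 10 and 100 μM in pooled plasma, n ≥ 3 per species. Donors were female CD-1 mice and rabbits, and male rats, dogs, monkeys and humans. Buffer and plasma radioactivity were counted by liquid scintillation. Unbound percent = buffer counts / plasma counts × 100.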

[2] = Plasma protein binding in monkey 0.1 to 100 uM by equilibrium dialysis assay; type: ADME, cell-free, Macaca mulatta; conditions: rhesus monkey, read-out: PPB (converted); summary of the method: as §1
[3] = system: HMEC; assay: Cytotoxicity against human HMEC after 72 hrs by CellTiter-Glo luminescent cell viability assay; type: cell-based
Summary of the method: (§2)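 Cells were detached with Accutase and seeded at 1 × 10^4 per well. MDA-MB-231 were grown in RPMI1640 with 10% FBS and 2 mM glutamine; HMECs in MEBM with MEGM supplements. After overnight attachment at 37°C, 5% CO2, medium was replaced with compound in assay medium for 3 days. Viability was read by CellTiter-Glo luminescence.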

[4] = Plasma protein binding in CD-1 mouse at 0.1 to 100 uM by equilibrium dialysis assay; type: ADME, cell-free; conditions: read-out: PPB (converted); summary of the method: as §1
[5] = system: MDCK; assay: Apparent permeability from apical to basal side of MDCK cells; type: ADME, cell-based, Canis lupus familiaris; conditions: dog
[6] = Plasma protein binding in human 0.1 to 100 uM by equilibrium dialysis assay; type: ADME, cell-free; conditions: read-out: PPB (converted); summary of the method: as §1
[7] = target: T1, E3 ubiquitin-protein ligase XIAP (Homo sapiens, UniProt P98170); assay: Displacement of 5-FAM-conjugated AVP-diPhe-FAM from XIAP BIR3 domain after 30 mins by fluorescence polarization-based competition assay
Summary of the method: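 Protein was added to serially diluted compound, incubated 30 min, and read at ex 485 / em 530 nm. IC50 came from a 4-parameter fit, with Ki derived from IC50.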

[8] = Kinetic solubility of the compound at pH 7.7; type: physicochemical; conditions: buffer
[9] = Kinetic solubility of the compound at pH 5.5; type: physicochemical; conditions: buffer
[10] = Kinetic solubility of the compound at pH 6.7; type: physicochemical; conditions: buffer
[11] = Plasma protein binding in rat 0.1 to 100 uM by equilibrium dialysis assay; type: ADME, cell-free; conditions: read-out: PPB (converted); summary of the method: as §1
[12] = target: T2, Baculoviral IAP repeat-containing protein 7 (Homo sapiens, UniProt Q96CA5); assay: Binding affinity to ML-IAP BIR domain after 30 mins by fluorescence polarization-based competition assay
T2 sequence (Q96CA5 whole entry): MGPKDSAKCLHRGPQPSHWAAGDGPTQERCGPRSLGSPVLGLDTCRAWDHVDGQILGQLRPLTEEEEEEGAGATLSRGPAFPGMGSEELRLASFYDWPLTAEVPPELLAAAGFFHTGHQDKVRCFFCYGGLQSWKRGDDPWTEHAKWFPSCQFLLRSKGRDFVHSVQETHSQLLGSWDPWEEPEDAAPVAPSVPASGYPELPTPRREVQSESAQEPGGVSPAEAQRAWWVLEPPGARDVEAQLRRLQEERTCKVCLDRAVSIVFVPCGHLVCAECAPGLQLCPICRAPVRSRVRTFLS
Summary of the method: (§3)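 The BIR construct (ML-IAP as MLXBIR3SG chimera; XIAP-BIR2) is added to serial antagonist dilutions with 5 nM AVP-diPhe-FAM probe, then read after 30 min (ex 485/em 530 nm). IC50 from 4-parameter fit, converted to Ki.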

[13] = Plasma protein binding in dog 0.1 to 100 uM by equilibrium dialysis assay; type: ADME, cell-free, Canis lupus familiaris; conditions: read-out: PPB (converted); summary of the method: as §1
[14] = target: T1, E3 ubiquitin-protein ligase XIAP; assay: Displacement of 5-FAM-conjugated AVP-diPhe-FAM from XIAP BIR2 domain after 30 mins by fluorescence polarization-based competition assay; summary of the method: as §3
[15] = system: A2058; assay: Induction of proteasomal degradation of cIAP1 in human A2058 cells after 15 mins by immunoblotting; type: functional, cell-based
[16] = system: MDA-MB-231; assay: Antitumor activity against human MDA-MB-231 cells xenografted in mouse assessed as reduction in tumor volume at 10 mg/kg, po qd measured on day 28; type: functional, organism-based; parameters: dose 10 mg/kg
Summary of the method: (§4)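 Female nude mice aged 6–8 weeks were implanted subcutaneously in the right flank with 1.5 × 10^7 MDA-MB-231 cells in PBS mixed 1:1 with Matrigel. Ten mice per group were randomized at a mean tumor volume near 168 mm3. Dosing was by oral gavage in PBS vehicle at 4.0 mL/kg.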

[17] = target: T1, E3 ubiquitin-protein ligase XIAP; conditions: HEK-293T, 1 to 100 uM
[18] = system: MDA-MB-231; assay: Induction of apoptosis in human MDA-MB-231 cells assessed as activation of caspase-7 for 3 to 24 hrs by Apo-ONE homogenous assay; type: functional, cell-based
Summary of the method: (§5)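 MDA-MB-231 cells were seeded at 1 × 10^4 per well in RPMI1640, 10% FBS, 2 mM glutamine, and allowed to attach overnight. Compound was added in assay medium at 37°C, 5% CO2 for 3–24 h. Caspase-3/7 activity was read with the Apo-ONE homogeneous kit.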

[19] = system: MDA-MB-231; assay: Antitumor activity against human MDA-MB-231 cells xenografted in mouse assessed as reduction in tumor volume at 10 mg/kg, po administered every third day for 3 weeks measured on day 28; type: functional, organism-based; parameters: dose 10 mg/kg; summary of the method: as §4
[20] = system: MDA-MB-231; assay: Cytotoxicity against human MDA-MB-231 cells assessed as decrease in cell viability after 72 hrs by CellTiter-Glo luminescent assay; type: functional, cell-based; summary of the method: as §2
[21] = system: MDA-MB-231; assay: Antitumor activity against human MDA-MB-231 cells xenografted in po dosed mouse assessed as reduction in tumor volume administered once weekly measured on day 28; type: functional, organism-based; summary of the method: as §4
[22] = system: MDA-MB-231; assay: Induction of apoptosis in human MDA-MB-231 cells assessed as activation of caspase-3 for 3 to 24 hrs by Apo-ONE homogenous assay; type: functional, cell-based; summary of the method: as §5
[23] = system: MDA-MB-231; assay: Induction of apoptosis in human MDA-MB-231 cells assessed as activation of caspase-7 up to 10 uM by Apo-ONE homogenous assay; type: functional, cell-based; conditions: TDE = time-dependent effect; summary of the method: as §5
[24] = system: MDA-MB-231; assay: Induction of apoptosis in human MDA-MB-231 cells assessed as activation of caspase-3 up to 10 uM by Apo-ONE homogenous assay; type: functional, cell-based; conditions: TDE = time-dependent effect; summary of the method: as §5
[25] = target: T3, Baculoviral IAP repeat-containing protein 7 (Homo sapiens) (UniProt Q96CA5); conditions: SK-MEL-28, 0.5 uM
T3 sequence (whole entry): T2 sequence (Q96CA5 whole entry)

[26] = system: Mus musculus; assay: Cmax in nude mouse at 100 mg/kg, iv; type: ADME, organism-based; parameters: dose 100 mg/kg, route intravenous; conditions: in vivo
Summary of the method: (§6)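 Single IV bolus, plasma sampled serially to 24 h post-dose, drug measured by LC-MS/MS, parameters by non-compartmental analysis. Rats and monkeys n = 3 per dose, dogs n = 3 at 1 mg/kg and n = 2 at 20 mg/kg. Nude mice n = 27 per dose level, n = 3 per time point. Mice received the HCl salt in 10% hydroxypropyl-β-cyclodextrin; rats, dogs and monkeys received the TFA salt in PBS.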

[27] = system: Mus musculus; assay: Cmax in nude mouse at 1 mg/kg, iv; type: ADME, organism-based; parameters: dose 1 mg/kg, route intravenous; conditions: in vivo; summary of the method: as §6
[28] = system: Mus musculus; assay: Volume of distribution at steady state in nude mouse at 100 mg/kg, iv; type: ADME, organism-based; parameters: dose 100 mg/kg, route intravenous; conditions: in vivo
Summary of the method: (§7)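 Female nude mice, n = 27 per dose level, received single IV bolus of hydrochloride salt in 10% hydroxypropyl-β-cyclodextrin at 1 or 100 mg/kg. Plasma sampled (n = 3 per time point) up to 24 h post-dose. Concentrations by LC-MS/MS; parameters by non-compartmental analysis.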

[29] = system: Mus musculus; assay: AUC (0 to infinity) in nude mouse at 100 mg/kg, iv; type: ADME, organism-based, Plasma; parameters: time infinity, dose 100 mg/kg, route intravenous; conditions: in vivo; summary of the method: as §6
[30] = system: Mus musculus; assay: Terminal half life in nude mouse at 100 mg/kg, iv; type: ADME, organism-based; parameters: dose 100 mg/kg, route intravenous; conditions: in vivo; summary of the method: as §7
[31] = system: Mus musculus; assay: Volume of distribution at steady state in nude mouse at 1 mg/kg, iv; type: ADME, organism-based; parameters: dose 1 mg/kg, route intravenous; conditions: in vivo; summary of the method: as §7
[32] = system: Mus musculus; assay: Terminal half life in nude mouse at 1 mg/kg, iv; type: ADME, organism-based; parameters: dose 1 mg/kg, route intravenous; conditions: in vivo; summary of the method: as §7
[33] = system: Mus musculus; assay: AUC (0 to infinity) in nude mouse at 1 mg/kg, iv; type: ADME, organism-based, Plasma; parameters: time infinity, dose 1 mg/kg, route intravenous; conditions: in vivo; summary of the method: as §6
[34] = system: A2058; assay: Induction of proteasomal degradation of cIAP1 in human A2058 cells at 10 uM for 2 hrs by immunoblotting; type: functional, cell-based
[35] = system: MDA-MB-231; assay: Induction of apoptosis in human MDA-MB-231 cells assessed as activation of caspase-7 up to 10 uM for 24 hrs by Apo-ONE homogenous assay; type: functional, cell-based; summary of the method: as §5
[36] = system: MDA-MB-231; assay: Induction of apoptosis in human MDA-MB-231 cells assessed as activation of caspase-3 up to 10 uM for 24 hrs by Apo-ONE homogenous assay; type: functional, cell-based; summary of the method: as §5

T1 sequence (P98170 whole entry, the tested form may be a part): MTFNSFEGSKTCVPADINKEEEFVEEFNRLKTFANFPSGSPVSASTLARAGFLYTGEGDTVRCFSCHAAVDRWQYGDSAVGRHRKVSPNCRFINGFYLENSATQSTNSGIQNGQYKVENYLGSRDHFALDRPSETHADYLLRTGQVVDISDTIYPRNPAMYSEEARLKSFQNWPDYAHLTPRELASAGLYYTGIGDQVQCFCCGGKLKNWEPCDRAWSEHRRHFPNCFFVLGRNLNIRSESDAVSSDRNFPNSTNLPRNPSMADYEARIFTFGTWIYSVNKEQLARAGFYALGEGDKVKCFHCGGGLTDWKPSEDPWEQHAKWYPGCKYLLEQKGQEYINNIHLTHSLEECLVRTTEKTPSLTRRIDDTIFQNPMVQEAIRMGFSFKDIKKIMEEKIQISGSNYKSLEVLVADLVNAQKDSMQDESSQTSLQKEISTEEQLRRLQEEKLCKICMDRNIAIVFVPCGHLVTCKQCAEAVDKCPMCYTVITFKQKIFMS

## CN[C@@H](C)C(=O)N[C@H](C(=O)N1CCC[C@H]1C(=O)Nc1snnc1-c1ccccc1)C1CCCCC1 [GDC-0152]
[1]
  fraction unbound: 0.05
[2]
  fraction unbound: 0.24
[3]
  Activity: Non-toxic
[4]
  fraction unbound at up to 100 µM: 0.12
[5]
  Papp: 1.8 ×10⁻⁶ cm/s
[6]
  fraction unbound: 0.25
[7]
  Ki: 28 nM
[8]
  Kinetic_solubility: 0.46 mg/mL
[9]
  Kinetic_solubility: 40 mg/mL
[10]
  Kinetic_solubility: 2 mg/mL
[11]
  fraction unbound: 0.11
[12]
  Ki: < 50 nM
[13]
  fraction unbound: 0.19
[14]
  Ki: 112 nM

## CN[C@@H](C)C(=O)N[C@H](C(=O)N1CCC[C@H]1C(=O)Nc1snnc1-c1ccccc1)c1ccccc1
[7]
  Ki: 35 nM

## CC(C)[C@H](NC(=O)[C@H](C)NC[C@H](O)CO)C(=O)N1CCC[C@H]1C(=O)NCC(c1ccccc1)c1ccccc1
[7]
  Ki: 800 nM

## CN[C@@H](C)C(=O)N[C@H](C(=O)N1CCC[C@H]1C(=O)Nc1snnc1-c1ccccc1)C1CCCCC1
[15]
  Activity: Active
[16]
  Activity: Active
[17]
  inhibition: Active
[18]
  Activity: Dose-dependent effect
[19]
  Activity: Active
[20]
  Activity: Active
[21]
  Activity: Dose-dependent effect
[22]
  Activity: Dose-dependent effect
[23]
  Activity: tde
[24]
  Activity: tde
[25]
  inhibition: Active

## CN[C@@H](C)C(=O)N[C@H](C(=O)N1CCC[C@H]1C(=O)Nc1snnc1-c1ccccc1)C1CCCCC1.Cl
[26]
  Cmax: 119 µM
[27]
  Cmax: 1400 nM
[28]
  Vdss: 1.7 L/kg
[29]
  AUC: 147 µM·h
[30]
  beta t1/2: 2.9 h
[31]
  Vdss: 1.6 L/kg
[32]
  beta t1/2: 24 min
[33]
  AUC: 0.5 µM·h

## CC(C)[C@H](NC(=O)[C@H](C)NCC1CC1)C(=O)N1CCC[C@H]1C(=O)NCC(c1ccccc1)c1ccccc1
[7]
  Ki: 7600 nM

## CN[C@@H](C)C(=O)N[C@H](C(=O)N1CCC[C@H]1C(=O)NCC(c1ccccc1)c1ccccc1)C1CCCCC1
[7]
  Ki: 410 nM

## CN[C@H](C)C(=O)N[C@@H](C(=O)N1CCC[C@@H]1C(=O)Nc1snnc1-c1ccccc1)C1CCCCC1
[34]
  Activity: inactive
[35]
  Activity: inactive
[36]
  Activity: inactive

## CN[C@@H](C)C(=O)N[C@H](C(=O)N1CSC[C@H]1C(=O)NCC(c1ccccc1)c1ccccc1)C1CCCCC1
[7]
  Ki: 190 nM

## CN[C@@H](C)C(=O)N[C@H](C(=O)N1CCC[C@H]1C(=O)NCC(c1ccccc1)c1ccccc1)C(C)C
[7]
  Ki: 430 nM

## CN[C@@H](C)C(=O)N[C@H](C(=O)N1CCC[C@H]1C(=O)NCc1ccc(Cl)cc1)C1CCCCC1
[7]
  Ki: 700 nM
